The results in this text go back to ChEMBL document CHEMBL1127479, “Synthesis and structure-activity studies of N,N'-diarylguanidine derivatives. N-(1-naphthyl)-N'-(3-ethylphenyl)-N'-methylguanidine: a new, selective noncompetitive NMDA receptor antagonist” (J Med Chem, 1994).

Structures are written as SMILES.

For the first experiment, the target named is Glutamate NMDA receptor. The experiment is described as follows: In vitro concentration required to inhibit specific [3H]MK-801 radioligand binding to N-methyl-D-aspartate (NMDA) receptor on rat brain membrane. The gist of the method: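 Rat brain crude synaptic membranes, thawed, pretreated at 1 mg protein/mL with 0.01% Triton X-100 for 15 min at 37 °C, then washed three times by centrifugation. Filtration stop. IC50 taken from displacement curves or nonlinear least-squares regression.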
Regarding `NC(=Nc1ccccc1-c1ccccc1)Nc1ccccc1-c1ccccc1`, the 50% inhibitory concentration (IC50) (in general, the midpoint of a concentration-inhibition curve) amounted to 10000 nM. `CC(C)c1ccc(NC(=N)Nc2ccc(C(C)C)cc2)cc1` showed a concentration for half-maximal inhibition (IC50) of 23200 nM. `NC(=Nc1cccc2ccccc12)Nc1ccccc1I` yielded an IC50 of 209 nM. Same read-out and setting: as for `CCc1cccc(N(CC)C(N)=Nc2cccc3ccccc23)c1`, the figure is 73 nM.

For `Cc1cccc(N=C(N)N(C)c2cccc(C)c2)c1`, the 50% inhibitory concentration (IC50) amounted to 1990 nM.

On to `Cc1cccc(NC(=N)Nc2cccc(C)c2)c1`, for which the concentration for half-maximal inhibition (IC50) was found to be 335 nM. `NC(=Nc1ccc(Br)cc1)Nc1ccc(Br)cc1`: the IC50 was determined as 34000 nM. Regarding `NC(=Nc1cccc2ccccc12)N(c1ccccc1)c1cccc2ccccc12`, the IC50 is 484 nM. Same read-out and setting: under `CN(C(N)=Nc1cccc2ccccc12)c1ccccc1` stands 1030 nM; under `COc1cccc(N=C(N)Nc2cccc(OC)c2)c1`, 493 nM; under `CCc1cccc(N(C)C(N)=Nc2cccc3ccccc23)c1`, 36 nM. `N=C(Nc1ccc2ccccc2c1)Nc1ccc2ccccc2c1`: the IC50 was 12700 nM. As to `N=C(Nc1cccc2ccccc12)N1CCCCC1`, the IC50 turned out to be 10000 nM. With `CN(C(=N)Nc1cccc2ccccc12)c1cccc([N+](=O)[O-])c1`, the half-inhibitory concentration (IC50) came out at 87 nM.

As to `CCc1cccc(NC(=N)Nc2cccc3ccccc23)c1`, the IC50 worked out at 39 nM. `CC(C)c1ccccc1N=C(N)Nc1ccccc1C(C)C`: the IC50 came out at 217 nM. `C/[N+](=C(/[NH-])Nc1cccc([N+](=O)[O-])c1)c1cccc2ccccc12` gave an IC50 of 2800 nM. `CC(C)(C)c1ccccc1NC(=N)Nc1ccccc1C(C)(C)C` returned a concentration for half-maximal inhibition (IC50) of 38300 nM.

The compound `CCc1cccc(N=C(N)N2CCC(c3ccccc3)CC2)c1` gave a half-maximal inhibitory concentration (IC50) of 10000 nM. As for `Cc1ccccc1NC(=N)Nc1ccccc1C` [DITOLYLGUANIDINE], the IC50 is 9120 nM.

With `N=C(N1CCc2ccccc21)N1CCc2ccccc21`, the IC50 was above 100000 nM. As to `NC(=Nc1ccccc1I)Nc1ccccc1I`, the IC50 was 228 nM. The same measure, in the same setting: under `CN(C(N)=Nc1cccc2ccccc12)c1cccc2ccccc12` stands 115 nM. In turn, `NC(=Nc1cccc2ccccc12)NCc1ccccc1` registered an IC50 of 2900 nM.

In the case of `CCc1cccc(N(C)C(=N)N(CC)c2cccc3ccccc23)c1`, the IC50 turned out to be 97 nM. The compound `CCc1cccc(N(C)C(=N)N(C)c2cccc3ccccc23)c1` showed an IC50 of 100 nM.

Compound `CN(C(N)=Nc1cccc(N=[N+]=[N-])c1)c1cccc2ccccc12` gave a half-inhibitory concentration (IC50) of 1690 nM.

The compound `CN(C(=N)N(c1ccccc1)c1cccc2ccccc12)c1cccc2ccccc12` displayed a half-inhibitory concentration (IC50) of 470 nM. Consider `CN(C(=N)N(C)c1cccc2ccccc12)c1cccc2ccccc12`, for which the IC50 came to 69 nM. `CN(C(N)=Nc1cccc2ccccc12)c1cccc(N=[N+]=[N-])c1` displayed an IC50 of 65 nM. For the compound `CCc1ccc(NC(=N)Nc2ccc(CC)cc2)cc1`, the IC50 was 10300 nM.

`N=C(Nc1cccc2c1CCC2)Nc1cccc2c1CCC2`: the IC50 turned out to be 506 nM. `Cc1ccc(N=C(N)Nc2ccc(C)cc2)cc1` returned a concentration for half-maximal inhibition (IC50) of 13300 nM.

For `CC(C)c1ccccc1N=C(N)N(C)c1cccc2ccccc12`, the IC50 amounted to 859 nM. Consider `CCN(C(N)=Nc1cccc2ccccc12)c1cccc2ccccc12`, for which the IC50 was 117 nM. Regarding `CCc1cccc(NC(=N)Nc2cccc(CC)c2)c1`, the IC50 was determined as 168 nM. In turn, `NC(=Nc1cccc2ccccc12)N1CCCCCC1` returned an IC50 of 10000 nM. Still for that read-out and setting: as for `CCN(C(=N)N(C)c1cccc2ccccc12)c1cccc2ccccc12`, the figure is 53 nM; as for `N=C(Nc1cccc2ccccc12)Nc1cccc2ccccc12`, 330 nM; as for `N=C(Nc1cccc2ccccc12)N1CCC(c2ccccc2)CC1`, 10000 nM.

Consider `CC(C)c1ccccc1N=C(N)Nc1cccc2ccccc12`, for which the IC50 worked out at 102 nM.

`CCc1ccccc1NC(=N)Nc1ccccc1CC` registered a concentration for half-maximal inhibition (IC50) of 820 nM. Same read-out and setting: as for `CN(C(N)=Nc1cccc(N)c1)c1cccc2ccccc12`, the figure is 10000 nM. Same read-out and setting: under `CCCc1cccc(NC(=N)Nc2cccc(CCC)c2)c1` stands 2000 nM. The same measure, in the same setting: under `N=C(Nc1ccccc1)Nc1ccccc1` stands 3450 nM; under `CN(C(N)=Nc1cccc2ccccc12)c1cccc(N)c1`, 2070 nM; under `CC(C)c1cccc(NC(=N)Nc2cccc(C(C)C)c2)c1`, 407 nM. As to `CCc1cccc(N=C(N)N(C)c2cccc3ccccc23)c1`, the IC50 came to 537 nM. In turn, `Cc1cccc(NC(=N)Nc2cccc3ccccc23)c1` registered an IC50 of 192 nM.

Target in another experiment: not listed separately
Briefly: Tested in vitro for the concentration required to inhibit specific [3H]DTG radioligand binding to sigma receptor on guinea pig brain membrane.
In turn, `NC(=Nc1ccccc1-c1ccccc1)Nc1ccccc1-c1ccccc1` had an IC50 of 8110 nM. Take `CC(C)(C)c1ccccc1NC(=N)Nc1ccccc1C(C)(C)C`: the half-inhibitory concentration (IC50) is 356 nM. The compound `CCc1ccc(NC(=N)Nc2ccc(CC)cc2)cc1` displayed an IC50 of 245 nM. `CCc1ccccc1NC(=N)Nc1ccccc1CC`: the IC50 worked out at 14 nM.
